Data published in ChEMBL document CHEMBL5620421, “2,6-Disubstituted 7-(naphthalen-2-ylmethyl)-7H-purines as a new class of potent antitubercular agents inhibiting DprE1” (Eur J Med Chem, 2023).
Converted amounts (≈) assume the structure as drawn. The source made the active and inactive calls. The rule behind the calls is not given here.

What was measured:
[1] = test system: Mycobacterium tuberculosis; assay: Antimycobacterial activity against XDR clinical isolate Mycobacterium tuberculosis PRAHA 131 assessed as inhibition of mycobacterial growth measured after 14 to 21 days of incubation by Sulas semisynthetic medium based assay; type: functional; details: time 14-21 day
Procedure, shortened: (§1)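 Clinical MDR/XDR M. tuberculosis isolates were tested by the Sula's semisynthetic medium micromethod. Compounds in DMSO at 1000 to 0.5 μmol/L, in twofold-type steps. Incubation at 37 °C, read at 14 and 21 days. MIC99 is the lowest concentration inhibiting >99% of growth. Drug resistance or susceptibility of each isolate is to amikacin, clofazimine, gentamicin, ofloxacin, streptomycin and the others listed.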

[2] = test system: Mycobacterium tuberculosis; assay: Antimycobacterial activity against MDR clinical isolate Mycobacterium tuberculosis PRAHA 4 assessed as inhibition of mycobacterial growth measured after 14 to 21 days of incubation by Sulas semisynthetic medium based assay; type: functional; details: time 14-21 day; procedure, shortened: as §1
[3] = test system: Mycobacterium kansasii; assay: Antitubercular activity against Mycobacterium kansasii CNCTC My 235/80 assessed as inhibition of bacterial growth measured after 7 days of incubation by Sulas semisynthetic medium based assay; type: functional; details: CNCTC My 235/80, 168 h, time 7 day
Procedure, shortened: (§2)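 Micromethod in Sula's semisynthetic medium. MIC is the lowest concentration inhibiting >99% of the mycobacterial population. Isoniazid was the standard.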

[4] = test system: Mycobacterium kansasii; assay: Antitubercular activity against Mycobacterium kansasii CNCTC My 235/80 assessed as inhibition of bacterial growth measured after 21 days of incubation by Sulas semisynthetic medium based assay; type: functional; details: CNCTC My 235/80, 504 h, time 21 day; procedure, shortened: as §2
[5] = test system: Escherichia coli; assay: Antibacterial activity against Escherichia coli A1235 assessed as inhibition of bacterial growth incubated for 24 to 48 hrs by microdilution broth method; type: functional, organism-based; details: time 24-48 hrs
Procedure, shortened: (§3)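 Clinical isolates kept at –70 °C and subcultured twice on Mueller-Hinton agar, using the second subculture. Broth microdilution in Mueller-Hinton broth at pH 7.4 with two-fold serial compound dilutions and DMSO ≤1% final. Inoculum was 10 μL of a 1.5 × 10⁸ CFU/mL suspension. Incubated at 36 °C ± 1 °C and read at 24 h and 48 h. MIC taken as 95% growth inhibition.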

[6] = test system: Klebsiella pneumoniae; assay: Antibacterial activity against ESBL positive Klebsiella pneumoniae C1914 assessed as inhibition of bacterial growth incubated for 24 to 48 hrs by microdilution broth method; type: functional, organism-based; details: time 24-48 hrs; procedure, shortened: as §3
[7] = test system: Mycobacterium tuberculosis; assay: Antimycobacterial activity against XDR clinical isolate Mycobacterium tuberculosis PRAHA 4 assessed as inhibition of mycobacterial growth measured after 14 to 21 days of incubation by Sulas semisynthetic medium based assay; type: functional; details: time 14-21 day; procedure, shortened: as §1
[8] = test system: Staphylococcus aureus; assay: Antibacterial activity against Staphylococcus aureus C1947 assessed as inhibition of bacterial growth incubated for 24 to 48 hrs by microdilution broth method; type: functional, organism-based; details: time 24-48 hrs; procedure, shortened: as §3
[9] = Selectivity index, ratio of IC50 for cytotoxicity against human HepG2 cells by MTT assay to MIC99 for antitubercular activity against Mycobacterium tuberculosis CNCTC My 331/88 (H37Rv) assessed as inhibition of bacterial growth measured after 14 days of incubation; type: functional; details: time 14 day
Procedure, shortened: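 HepG2 cells, 15 × 10³/well, were attached overnight and exposed 24 h to serial dilutions (DMSO ≤1%). Read by MTT at 0.5 mg/mL for 1 h and 570 nm. IC50 from 4-parameter regression, three independent experiments in triplicate. SI is HepG2 IC50 divided by H37Rv MIC99.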

[10] = test system: H9c2; assay: Cytotoxicity against rat H9c2 cells assessed as cell viability at 50 uM incubated for 72 hrs by MTT spectrophotometric analysis relative to control; type: functional; details: read-out: Activity
Procedure, shortened: (§4)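 HepG2 or rat H9c2 cells in DMEM with FBS, seeded at 10,000 cells/well. Treated 24 h later for 72 h, with 0.1% DMSO vehicle and 1% Triton X-100 as controls. MTT added (3 mg/mL solution) for 2 h at 37 °C, then cells lysed in isopropanol/0.1 M HCl/5% Triton X-100. Read at 570 nm minus 690 nm. Viability expressed as % of vehicle; IC50 derived where reached. At least four independent experiments.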

[11] = test system: Mycobacterium kansasii; assay: Antitubercular activity against Mycobacterium kansasii CNCTC My 235/80 assessed as inhibition of bacterial growth measured after 14 days of incubation by Sulas semisynthetic medium based assay; type: functional; details: CNCTC My 235/80, 336 h, time 14 day; procedure, shortened: as §2
[12] = test system: Mycobacterium tuberculosis; assay: Antimycobacterial activity against MDR clinical isolate Mycobacterium tuberculosis PRAHA 131 assessed as inhibition of mycobacterial growth measured after 14 to 21 days of incubation by Sulas semisynthetic medium based assay; type: functional; details: time 14-21 day; procedure, shortened: as §1
[13] = test system: Enterococcus faecium; assay: Antibacterial activity against vancomycin-resistant Enterococcus faecium assessed as inhibition of bacterial growth incubated for 24 to 48 hrs by microdilution broth method; type: functional, organism-based; details: time 24-48 hrs
Procedure, shortened: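 Clinical isolates, stored at −70 °C, were passaged twice on Mueller-Hinton agar. Broth microdilution in Mueller-Hinton broth, pH 7.4, with twofold serial dilutions. DMSO was at most 1% final. Inoculum 1.5 × 10⁸ CFU/mL suspension. MIC is 95% growth inhibition, read after 24 and 48 h at 36 °C.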

[14] = test system: Mycobacterium tuberculosis; assay: Antitubercular activity against Mycobacterium tuberculosis CNCTC My 331/88 (H37Rv) assessed as inhibition of bacterial growth measured after 14 days of incubation by Sulas semisynthetic medium based assay; type: functional; details: 336 h, time 14 day
Procedure, shortened: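 Micromethod MIC in Sula's semisynthetic medium. MIC is the lowest concentration inhibiting >99% of the mycobacterial population. Isoniazid was the standard drug.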

[15] = test system: HepG2; assay: Cytotoxicity against human HepG2 cells incubated for 24 hrs by MTT assay; type: functional, cell-based; details: HepG2, 24 h
Procedure, shortened: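 HepG2 cells in DMEM with 10% FBS, seeded at 15 × 10³ cells/well and attached overnight. Exposed for 24 h to serial dilutions prepared from DMSO stocks, final DMSO ≤1%. Then given fresh medium with 0.5 mg/mL MTT for 1 h at 37 °C. Formazan dissolved in DMSO and read at 570 nm. IC50 from 4-parameter nonlinear regression; three independent experiments in triplicate, mean ± SD.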

[16] = test system: Mycobacterium tuberculosis; assay: Antimycobacterial activity against XDR clinical isolate Mycobacterium tuberculosis PRAHA 1 assessed as inhibition of mycobacterial growth measured after 14 to 21 days of incubation by Sulas semisynthetic medium based assay; type: functional; details: time 14-21 day; procedure, shortened: as §1
[17] = test system: H9c2; assay: Cytotoxicity against rat H9c2 cells assessed as cell viability incubated for 72 hrs by MTT spectrophotometric analysis; type: functional, cell-based; details: H9c2, 72 h; procedure, shortened: as §4
[18] = test system: Staphylococcus epidermidis; assay: Antibacterial activity against Staphylococcus epidermidis C1936 assessed as inhibition of bacterial growth incubated for 24 to 48 hrs by microdilution broth method; type: functional, organism-based; details: time 24-48 hrs; procedure, shortened: as §3
[19] = Intrinsic clearance in human liver microsomes at 3 uM incubated for 5 to 45 min in presence of NADPH by LC-MS analysis; type: ADME, Microsome; details: time 5-45 min, read-out: CLH
[20] = Stability in human plasma assessed as compound remaining at 1 uM incubated for 15 to 120 mins by LC-MS analysis; type: ADME, cell-free; details: time 15-120 min, read-out: Stability
Procedure, shortened: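 Stopped with acetonitrile containing internal standard and centrifuged at 12,000 rpm for 5 min at 4 °C. Supernatant analysed by LC-MS in positive mode. % remaining taken from compound/IS peak-area ratios at 120 versus 0 min.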

| SMILES | MIC99 [1] [µM] | MIC99 [2] [µM] | MIC99 [3] [µM] | MIC99 [4] [µM] | Activity [5] | Activity [6] | MIC99 [7] [µM] | Activity [8] | Selectivity Index [9] | viability at 50 µM [10] [%] | MIC99 [11] [µM] | MIC99 [12] [µM] | Activity [13] | MIC99 [14] [µM] | IC50 [15] [µM] | MIC99 [16] [µM] | IC50 [17] [µM] | Activity [18] | microsomal CLint at 3 µM [19] [µL/min/mg] | remaining at 1 µM [20] [%] |
| --- | --- | --- | --- | --- | --- | --- | --- | --- | --- | --- | --- | --- | --- | --- | --- | --- | --- | --- | --- | --- |
| COc1nc(N2CCOCC2)nc2ncn(Cc3ccc4ccccc4c3)c12 | 16 (≈ 6.01 µg/mL) | 8 (≈ 3 µg/mL) | 16 (≈ 6.01 µg/mL) | 64 (≈ 24 µg/mL) | inactive | inactive | 16 (≈ 6.01 µg/mL) | inactive | 32 | 92.6 | 32 (≈ 12 µg/mL) | 8 (≈ 3 µg/mL) | inactive | 2 (≈ 0.751 µg/mL) | 64.3 | 16 (≈ 6.01 µg/mL) | > 50 | inactive | – | – |
| O=c1[nH]c(N2CCSCC2)nc2ncn(Cc3ccc4ccccc4c3)c12 | 16 (≈ 6.04 µg/mL) | 8 (≈ 3.02 µg/mL) | 32 (≈ 12.1 µg/mL) | 125 (≈ 47.2 µg/mL) | inactive | inactive | 16 (≈ 6.04 µg/mL) | inactive | 16 | 97.1 | 64 (≈ 24.2 µg/mL) | 8 (≈ 3.02 µg/mL) | inactive | 2 (≈ 0.755 µg/mL) | > 32 | 16 (≈ 6.04 µg/mL) | > 50 | inactive | 127 | 98.2 |
| c1ccc2cc(Cn3cnc4nc(N5CCOCC5)nc(NC5CCC5)c43)ccc2c1 | 8 (≈ 3.32 µg/mL) | 4 (≈ 1.66 µg/mL) | 8 (≈ 3.32 µg/mL) | 8 (≈ 3.32 µg/mL) | inactive | inactive | 8 (≈ 3.32 µg/mL) | Active | 16.5 | – | 8 (≈ 3.32 µg/mL) | 4 (≈ 1.66 µg/mL) | Active | 2 (≈ 0.829 µg/mL) | 33 | 4 (≈ 1.66 µg/mL) | – | Active | 36.6 | 97.5 |
| CCOc1nc(N2CCOCC2)nc2ncn(Cc3ccc4ccccc4c3)c12 | 4 (≈ 1.56 µg/mL) | – | 8 (≈ 3.12 µg/mL) | 16 (≈ 6.23 µg/mL) | inactive | inactive | – | inactive | 43.45 | 94.8 | 16 (≈ 6.23 µg/mL) | 2 (≈ 0.779 µg/mL) | inactive | 1 (≈ 0.389 µg/mL) | 43.5 | – | > 50 | inactive | 24.4 | 99.6 |
| O=c1[nH]c(N2CCOCC2)nc2ncn(Cc3ccc4ccccc4c3)c12 | 32 (≈ 11.6 µg/mL) | 16 (≈ 5.78 µg/mL) | 32 (≈ 11.6 µg/mL) | 125 (≈ 45.2 µg/mL) | inactive | inactive | 32 (≈ 11.6 µg/mL) | inactive | 31.25 | 86 | 64 (≈ 23.1 µg/mL) | 32 (≈ 11.6 µg/mL) | inactive | 4 (≈ 1.45 µg/mL) | > 125 | 64 (≈ 23.1 µg/mL) | > 50 | inactive | 12.6 | 96.6 |
| O=c1[nH]c(N2CCCCC2)nc2ncn(Cc3ccc4ccccc4c3)c12 | 16 (≈ 5.75 µg/mL) | 8 (≈ 2.88 µg/mL) | > 500 | > 500 | inactive | inactive | 16 (≈ 5.75 µg/mL) | inactive | 43.6 | 79.4 | > 500 | 8 (≈ 2.88 µg/mL) | inactive | 2 (≈ 0.719 µg/mL) | 87.2 | 16 (≈ 5.75 µg/mL) | > 50 | inactive | 77.9 | 96.7 |
| c1ccc(CNc2nc(N3CCOCC3)nc3ncn(Cc4ccc5ccccc5c4)c23)cc1 | 4 (≈ 1.8 µg/mL) | 4 (≈ 1.8 µg/mL) | 4 (≈ 1.8 µg/mL) | 8 (≈ 3.6 µg/mL) | inactive | inactive | 4 (≈ 1.8 µg/mL) | inactive | 16.9 | – | 4 (≈ 1.8 µg/mL) | 4 (≈ 1.8 µg/mL) | inactive | 2 (≈ 0.901 µg/mL) | 33.8 | 4 (≈ 1.8 µg/mL) | – | inactive | 72.1 | 99.2 |
| CCNc1nc(N2CCOCC2)nc2ncn(Cc3ccc4ccccc4c3)c12 | 4 (≈ 1.55 µg/mL) | – | 4 (≈ 1.55 µg/mL) | 8 (≈ 3.11 µg/mL) | inactive | inactive | – | inactive | 63.88 | 88 | 8 (≈ 3.11 µg/mL) | 2 (≈ 0.777 µg/mL) | inactive | 1 (≈ 0.388 µg/mL) | 63.9 | – | > 50 | inactive | 27 | 95.5 |
| Nc1nc(N2CCOCC2)nc2ncn(Cc3ccc4ccccc4c3)c12 | 4 (≈ 1.44 µg/mL) | – | – | 16 (≈ 5.77 µg/mL) | inactive | inactive | – | inactive | >125 | 91.7 | 16 (≈ 5.77 µg/mL) | 2 (≈ 0.721 µg/mL) | inactive | 1 (≈ 0.36 µg/mL) | > 125 | – | > 50 | inactive | 16.8 | 103 |
